20 molecules from ChEMBL document CHEMBL1828604, “Antifungal activity of a series of 1,2-benzisothiazol-3(2H)-one derivatives” (Bioorg Med Chem, 2011) can be followed below.

Converted amounts (≈) assume the structure as drawn.

In one data set the test system is Candida albicans. As to the kind of experiment: Antifungal activity against Candida albicans CAF-2 after 24 hrs by broth microdilution method. It counts as functional. The conditions noted are these: CAF-2, 24 h. The method in brief: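 Broth microdilution per CLSI M27-A3: 1000 cells per well in RPMI, two-fold compound dilutions from 0.1 to 50 μg/ml, final volume 100 μL RPMI. MIC-50 is the lowest concentration that inhibits growth to half the OD of the untreated control.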

The subject of data set [1] is Meyerozyma guilliermondii. Put plainly: Antifungal activity against Candida guilliermondii after 24 hrs by broth microdilution method. It counts as functional. In short, it runs like this:
(§1)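 Broth microdilution per CLSI M27-A3 and M38-A2. 1000 cells per well in RPMI (final 100 µL) with two-fold compound dilutions from 0.1 to 50 µg/ml. MIC-50 is the lowest concentration that cuts growth to half the OD of the untreated control. Candida species are clinical strains. A. fumigatus strain is AF-294.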

Another data set has as its system Aspergillus fumigatus. As to the kind of experiment: Antifungal activity against Aspergillus fumigatus AF-294 after 48 hrs by broth microdilution method. The note with it: AF-294, 48 h.
The test system of the next data set is Clavispora lusitaniae. As to the kind of experiment: Antifungal activity against Candida lusitaniae after 24 hrs by broth microdilution method. It counts as functional. The method in brief: as §1
The nature of data set [2]: Cytotoxicity against human HepG2 cells after 72 hrs by neutral red cell viability assay. It counts as cell-based. The method in brief: (§2)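 Neutral red viability assay on HepG2 human hepatoma cells at defined compound concentrations, exposure 24, 48 or 72 h. CC-50 was calculated from the viability data.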
The test system of the next data set is Candida parapsilosis. As to the kind of experiment: Antifungal activity against Candida parapsilosis after 24 hrs by broth microdilution method. The conditions noted are these: Lodderomyces parapsilosis. It counts as functional. The method in brief: as §1
For a further data set, the system named is Huh-7. As to the kind of experiment: Cytotoxicity against human HuH7 cells by MTT assay. It counts as cell-based.
The test system of another data set is Candida tropicalis. As to the kind of experiment: Antifungal activity against Candida tropicalis after 24 hrs by broth microdilution method. It counts as functional. In short, it runs like this: as §1
For the next data set, the system named is Nakaseomyces glabratus. Put plainly: Antifungal activity against Candida glabrata after 24 hrs by broth microdilution method. It counts as functional. The method in brief:
as §1

For another data set, the system named is HepG2. Put plainly: Cytotoxicity against human HepG2 cells by MTT assay. It counts as cell-based. In short, it runs like this: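 MTT viability assay at defined compound concentrations in human hepatoma cell lines HepG2 and Huh7.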
Data set [3] can be described thus: Cytotoxicity against human HepG2 cells after 24 hrs by neutral red cell viability assay. It counts as cell-based. In short, it runs like this: as §2
The subject of data set [4] is Cryptococcus neoformans. As to the kind of experiment: Antifungal activity against Cryptococcus neoformans JEC-21 after 72 hrs by broth microdilution method. It counts as functional. The conditions noted are these: JEC-21, 72 h. The method in brief:
as §1

Data set [5] is described as follows: Cytotoxicity against human HepG2 cells after 48 hrs by neutral red cell viability assay. It counts as cell-based. The method in brief:
as §2

Data set [6] concerns Cryptococcus neoformans. Put plainly: Antifungal activity against Cryptococcus neoformans H-99 after 72 hrs by broth microdilution method. It counts as functional. The note with it: H-99, 72 h. The method in brief: as §1
The nature of data set [7]: Ratio of CC50 for human HepG2 cells to MIC50 for antifungal activity. It counts as functional.
Data set [8] in a line: Antifungal activity against Candida apicola after 24 hrs by broth microdilution method. It counts as functional. In short, it runs like this: as §1

`O=C(Cn1sc2ccccc2c1=O)NC12CC3CC(CC(C3)C1)C2`: the MIC50 with Candida albicans turned out to be 3.2 µg/mL (≈ 9.34 µM).
For the molecule `CC(C(=O)NCc1ccccc1)n1sc2ccccc2c1=O` (racemic), the MIC50 in the data set with Candida albicans was above 50 µg/mL.
Molecule `CCN(CC)C(=O)Cn1sc2ccccc2c1=O` had an MIC50 against Candida albicans above 50 µg/mL.
In the data set with Candida albicans, `C[C@H](NC(=O)Cn1sc2ccccc2c1=O)c1ccccc1` displayed an MIC50 of 6.4 µg/mL (≈ 20.5 µM).
Consider `O=C(Cn1sc2ccccc2c1=O)Nc1nccs1`, for which the MIC50 against Candida albicans was above 50 µg/mL.
On the same count and under the same terms, the same measure for `COC(=O)c1cccc(NC(=O)Cn2sc3ccccc3c2=O)c1`: 12.5 µg/mL (≈ 36.5 µM).
In the case of `CCN(Cc1ccccc1)C(=O)Cn1sc2ccccc2c1=O`, in the data set with Candida albicans, the MIC50 was 6.4 µg/mL (≈ 19.6 µM).
Take `CN(Cc1ccccc1)C(=O)Cn1sc2ccccc2c1=O`: the MIC50 in data set [1] was determined as 1.6 µg/mL (≈ 5.12 µM); in the data set on Aspergillus fumigatus, 12.5 µg/mL (≈ 40 µM); with Clavispora lusitaniae it was 1.6 µg/mL (≈ 5.12 µM); with Candida parapsilosis it was 1.6 µg/mL (≈ 5.12 µM); in the data set with Candida tropicalis, 1.6 µg/mL (≈ 5.12 µM); against Nakaseomyces glabratus, 1.6 µg/mL (≈ 5.12 µM). The MIC50 (with Candida albicans; against Cryptococcus neoformans [4]; in the data set on Cryptococcus neoformans [6]; in [8]) was 1.6 µg/mL (≈ 5.12 µM) in each case. Further, it took 23.2 µg/mL (≈ 74.3 µM) to reach half-maximal cytotoxicity in [2] (CC50 at 72 h). Moreover, the Activity result in the data set on Huh-7 and in the data set with HepG2 was “Toxic” each time. This molecule had a CC50 at 24 h in [3] of 62.2 µg/mL (≈ 199 µM). In data set [5], the CC50 at 48 h turned out to be 25.7 µg/mL (≈ 82.3 µM). Further, in data set [7], the Ratio was found to be 15.
In turn, `O=C(Cn1sc2ccccc2c1=O)NCCc1ccccc1` displayed an MIC50 against Candida albicans above 50 µg/mL.
Turning to `O=C(Cn1sc2ccccc2c1=O)NCc1ccccc1`, the MIC50 against Candida albicans turned out to be 3.2 µg/mL (≈ 10.7 µM).
Same read-out and setting: in the case of `C[C@@H](NC(=O)Cn1sc2ccccc2c1=O)c1ccccc1` it was 6.4 µg/mL (≈ 20.5 µM); in that of `COC(=O)c1ccccc1NC(=O)Cn1sc2ccccc2c1=O`, 6.4 µg/mL (≈ 18.7 µM).
As to `OC(Cn1cncn1)(Cn1cncn1)c1ccc(F)cc1F` [FLUCONAZOLE], the MIC50 in data set [1] came out at 6.4 µg/mL (≈ 20.9 µM); in the data set with Aspergillus fumigatus, 16 µg/mL (≈ 52.2 µM); against Clavispora lusitaniae, 3.2 µg/mL (≈ 10.4 µM); in the data set with Candida parapsilosis, 0.4 µg/mL (≈ 1.31 µM); in the data set on Candida tropicalis, 16 µg/mL (≈ 52.2 µM); with Nakaseomyces glabratus it was 3.2 µg/mL (≈ 10.4 µM). In addition, the MIC50 against Candida albicans was 0.2 µg/mL (≈ 0.653 µM); against Cryptococcus neoformans [4], above 64 µg/mL; in the data set with Cryptococcus neoformans [6], above 64 µg/mL; in [8], 0.2 µg/mL (≈ 0.653 µM).
`COc1ccc(CNC(=O)Cn2sc3ccccc3c2=O)cc1` showed an MIC50 with Candida albicans of 3.2 µg/mL (≈ 9.74 µM).
For the molecule `O=C(Cn1sc2ccccc2c1=O)Nc1ccccc1`, the MIC50 with Candida albicans is 6.4 µg/mL (≈ 22.5 µM).
Same read-out and setting: the same measure for `CN(C(=O)Cn1sc2ccccc2c1=O)c1ccccc1`: above 50 µg/mL.
Same read-out and setting: the same measure for `O=C(Cn1sc2ccccc2c1=O)NCCN1CCOCC1`: above 50 µg/mL; for `O=C(Cn1sc2ccccc2c1=O)NCc1ccc(F)cc1`: 1.6 µg/mL (≈ 5.06 µM); for `CC(C(=O)N(C)Cc1ccccc1)n1sc2ccccc2c1=O` (racemic): 25 µg/mL (≈ 76.6 µM).
Same read-out and setting: in the case of `COc1cccc(CNC(=O)Cn2sc3ccccc3c2=O)c1` it was 3.2 µg/mL (≈ 9.74 µM).
